M5 ag: human M5 muscarinic receptor agonists, primary screen, CHO-K1 cells, Fluo-8 calcium fluorescence; Muscarinic acetylcholine receptor M5 (Homo sapiens), P08912; CHO-K1 hM5 cells; 0% DMSO wells, 100% maximal acetylcholine response; activation, % at 3 µM; hit rate 0.19% among 360,000;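 active = activation above the run's mean over test compounds plus 3 SD, cut at about 23% in these data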;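 note: signal is peak over basal fluorescence ratio across the kinetic read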
M4 ag: human M4 muscarinic receptor agonists, primary screen, CHO-K1 cells, Fluo-8 calcium fluorescence; Muscarinic acetylcholine receptor M4 (Homo sapiens), P08173; CHO-K1 hM4/Gqi5; vehicle 0%, full acetylcholine response 100%; activation, % at 3 µM; hit rate 0.14% among 360,000; AID 624127, 2012;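 active = activation above the run mean over all test wells plus 3 SD, cut at about 32% in these data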;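 note: peak over basal fluorescence ratio per well then scaled between controls; 0% = DMSO wells and 100% = acetylcholine at EC100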
Target sequence (P08173 whole entry, looked up): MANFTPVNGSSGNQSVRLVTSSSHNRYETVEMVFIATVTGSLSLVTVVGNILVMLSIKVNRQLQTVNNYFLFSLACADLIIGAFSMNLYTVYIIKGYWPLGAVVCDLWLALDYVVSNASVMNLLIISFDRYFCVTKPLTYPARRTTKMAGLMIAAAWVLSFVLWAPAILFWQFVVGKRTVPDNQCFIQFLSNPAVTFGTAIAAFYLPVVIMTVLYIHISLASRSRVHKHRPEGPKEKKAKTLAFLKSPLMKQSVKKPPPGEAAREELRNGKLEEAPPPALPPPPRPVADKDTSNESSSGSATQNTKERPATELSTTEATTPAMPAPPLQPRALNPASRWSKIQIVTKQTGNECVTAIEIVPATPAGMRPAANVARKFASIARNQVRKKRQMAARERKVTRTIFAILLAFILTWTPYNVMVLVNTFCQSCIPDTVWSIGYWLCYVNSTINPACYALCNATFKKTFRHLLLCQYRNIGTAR
M4 antag: human M4 muscarinic receptor antagonists, primary screen, CHO cells, Fluo-8 calcium fluorescence; CHO-hM4 cells, ACh EC80; inhibition, % at 3 µM; AID 624125, 2012; hit rate 0.73% among 360,000;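 active = inhibition above its plate's cutoff, the mean inhibition of sample wells plus 3 SD, cut at about 27% in these data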;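 note: 0% = acetylcholine EC80 with DMSO and 100% = DMSO without agonist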
CHRM5 PAM: human M5 muscarinic receptor positive allosteric modulators, primary screen, CHO-K1 cells, Fluo-8 calcium fluorescence. CHO-K1 hM5, ACh EC20 PAM; 0% = ACh EC20, 100% = ACh EC100. activation, % at 3 µM. hit rate 0.3% among 360,000. Muscarinic acetylcholine receptor M5 (Homo sapiens), P08912;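 active = activation above the run cutoff, the mean activation of all test compounds plus 3 SD, cut at about 18% in these data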
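System: CHO-K1 hM5 cells. Reagent: acetylcholine, EC20 level. Compound dosing: single dose, 3 µM nominal final test concentration. Timing: Post-acetylcholine fluorescence recording 140 s. Detection: Fluo-8 calcium fluorescence. Read-out: % activation, ACh-normalized. Benchmarks: ACh EC20 and EC100 wells. Repeats: singlicate, one well per test compound.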
M5 antag: human M5 muscarinic receptor antagonists, primary screen, CHO cells, Fluo-8 calcium fluorescence. Muscarinic acetylcholine receptor M5 (Homo sapiens), P08912. CHO-hM5 cells, ACh EC80. inhibition, % at 3 µM. hit rate 0.59% among 360,000. AID 624040, 2012;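 active = inhibition above a per-plate cutoff, the mean of that plate's test compounds plus 3 SD, cut at about 27% in these data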;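 note: 0% = acetylcholine EC80 with DMSO and 100% = DMSO without agonist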
M4 PAM: human M4 muscarinic receptor positive allosteric modulators, primary screen, CHO-K1 cells, Fluo-8 calcium fluorescence; CHO-K1 hM4/Gqi5, ACh EC20; 0% = ACh EC20, 100% = maximal ACh; activation, % at 3 µM; hit rate 0.4% among 360,000; AID 624126, 2012;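 active = activation above its plate's cutoff, the mean activation of sample wells plus 3 SD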
* marks the source's active call; other numbers are inactive results. Compounds with a hit are over-represented: about 1.8% of the library has one in this group of screens.

SMILES | M5 ag | M4 ag | M4 antag | CHRM5 PAM | M5 antag | M4 PAM
CCOc1cc(N(CC)CC)ccc1/C=C(/C#N)c1nc2ccccc2[nH]1 | -1 | 6 | 3 | -11 | -2 | -6
CCN(CC(=O)Nc1ccccc1OC)C(=O)c1ccc(NC(=O)c2cccs2)cc1 | 5 | 14 | 5 | -8 | 8 | -3
CCn1ccnc1CNC(=O)CC1C(=O)NCCN1CC(c1ccccc1)c1ccccc1 (configuration not stated) | -8 | 1 | -8 | -15 | -6 | -1
COc1ccc(CNC(=O)COC(=O)c2cc(C)oc2C)cc1 | -1 | 0 | 1 | 3 | -6 | 5
Cc1cc(C)c(CSc2ncc(-c3ccc([N+](=O)[O-])cc3)[nH]2)c(C)c1 | -3 | 4 | 36* | -14 | 19 | -13
CCOc1ccnc2c1c(=O)n(Cc1cc(OC)cc(OC)c1)c(=O)n2C | -1 | 4 | -2 | -2 | 3 | 1
CCc1cc(C(=O)Cc2nc3ccccc3s2)c(O)cc1OCC(=O)O | 3 | 1 | 36* | 0 | -3 | 6
O=C(Nc1ccc(Cl)cc1)Nc1ccc(N2CCCC2)c(S(=O)(=O)Nc2ccccc2Cl)c1 | -1 | 6 | 16 | -15 | 27* | -5
Cc1ccc(C)c(/C(O)=C2\C(=O)C(=O)N(CCCn3ccnc3)C2c2cccnc2)c1 (configuration not stated) | -1 | 0 | -13 | 20* | 8 | 6
CCOC(=O)Cn1c(=O)oc2cc(S(=O)(=O)Nc3ccc(F)cc3)ccc21 | 28* | 24 | -14 | -16 | 14 | 0
CC(C)Cn1c(=O)c(C(=O)Nc2ccncc2)c(O)c2ccccc21 | -20 | 1 | 98* | -33 | 100* | -47
Nc1ncnc2c1ncn2[C@@H]1O[C@H](COP(=O)(O)OP(=O)(O)OP(=O)(O)O)[C@@H](O)[C@H]1O | 46* | 96* | -12 | -6 | -1 | 10
Nc1nc(-c2ccccn2)nc(N)c1Cc1ccc(Cl)cc1Cl | 16 | 30 | 81* | 18 | 2 | -12
Cn1c(COc2ccccc2O)[n+](C)c2ccccc21 | -5 | 2 | -14 | -2 | 8 | -1
COc1ccccc1NS(=O)(=O)c1cc(NC(=O)c2[nH]c(C)c(C(C)=O)c2C)ccc1N1CCOCC1 | -5 | 9 | 12 | -15 | 10 | -12
CC(C)N(CC#CCC(O)(c1ccccc1)c1ccccc1)C(C)C | -7 | 2 | 22 | -18 | 9 | -27
CC(NCc1ccc(OCC(N)=O)cc1)C12CC3CC(CC(C3)C1)C2 (configuration not stated) | -1 | 1 | 29* | -3 | 4 | -15
Cc1ccc(C(=O)NC(C)c2ccc(F)cc2)cc1 (configuration not stated) | -4 | 0 | 1 | -3 | 7 | 6
COc1ccc(/C=C2/C(=O)ON=C2c2ccccc2)cc1OC | 0 | 1 | -11 | 23* | -11 | 8
Cc1ccnc(NS(=O)(=O)c2ccc(NS(=O)(=O)c3ccc(Br)cc3)cc2)n1 | 1 | 1 | -11 | 5 | -21 | 12
O=C(NCc1ccco1)c1nnc(Cc2ccc(F)cc2)o1 | 1 | 0 | 8 | -5 | 2 | -5
OC(CC#CCN1CCOCC1)(c1ccccc1)c1ccccc1 | 1 | 2 | 9 | -6 | 4 | -3
CC(C)(C)OC(=O)CN1c2cccc3cccc(c23)S1(=O)=O | -2 | 1 | 1 | -8 | -4 | -6
COc1cc2nc(C3CCC3)nc(N3CCN(c4ccccc4OC)CC3)c2cc1OC | -6 | 1 | 43* | -19 | 14 | -40
CCCCN1C(=O)N(c2ccc(Cl)cc2)C(C)(O)CC1(C)C (configuration not stated) | -4 | -1 | -1 | 3 | 4 | 0
SMILES | M5 ag | M4 ag | M4 antag | CHRM5 PAM | M5 antag | M4 PAM
CC(C)(C)n1nnnc1C(c1ccccc1)N1CCN(C/C=C/c2ccccc2)CC1 (configuration not stated) | -7 | 1 | 28* | -22 | 68* | -15
CCOCCc1nnc(NC(=O)c2cc(OC)c(OC)cc2[N+](=O)[O-])s1 | 3 | 1 | 3 | 1 | 7 | 1
CCN(CC)CCNC(=O)c1ccc(NC(=O)c2cccc(S(=O)(=O)N(C)C3CCCCC3)c2)cc1 | -10 | 1 | 98* | -40 | 98* | -16
Cc1ccc2[nH]c(=O)c3cc(C(=O)NCCC(C)C)sc3c2c1 | -4 | 0 | 3 | 2 | 3 | 0
CCC(=O)N1CCCc2cc(S(=O)(=O)N3CCN(c4ncccn4)CC3)ccc21 | 1 | 2 | -14 | -3 | 1 | 4
COc1ccccc1C1=NOC(C)(c2nnc(Cc3ccccc3)o2)C1 (configuration not stated) | 0 | 1 | -19 | 2 | -8 | 3
O=C1c2ccccc2C(Nc2cccnc2)N1Cc1ccccc1Cl (configuration not stated) | -2 | 12 | 4 | -9 | 7 | -11
Cc1cc(NC(=O)CSc2nnc(COc3cccc(C)c3C)n2Cc2ccco2)no1 | 2 | 1 | -7 | 4 | -5 | 29*
CCn1c(=O)n(CC)c2cc(NC(=O)c3ccccc3Cl)ccc21 | 9 | 0 | 6 | 20* | -21 | -3
NC(=O)CN1CCOCCOCCN(CC(N)=O)CCOCCOCC1 | 1 | 0 | 101* | 5 | -5 | 3
CC1=NN(C(=O)Cn2nc([N+](=O)[O-])c(Br)c2C)C(O)(C(F)(F)F)C1 (configuration not stated) | -5 | 0 | 2 | -4 | 4 | -4
CCCCCCCC(=O)C(C)C(=O)N(C)[C@H](Cc1ccc(OC)cc1)C(=O)N(C)[C@H](C(N)=O)C(C)C (some centres not stated) | -1 | 2 | -15 | -4 | 4 | 2
Cc1ccc(NC(=O)COC(=O)CCC(=O)c2cccs2)cc1S(=O)(=O)N1CCOCC1 | -1 | 12 | 32* | 9 | -3 | 20
Cc1c(Cl)cccc1NC(=S)N1CCCCCC1 | -2 | 0 | -3 | 12 | -3 | 5
O=C(c1cc2sccc2n1Cc1ccccc1)N1CCN(c2nc3ccccc3s2)CC1 | -1 | 4 | 27* | -10 | 15 | -10
CN1CCN(CCn2c(=S)[nH]c3ccccc3c2=O)CC1 | -6 | 2 | -3 | -18 | 33* | -6
